Data published in paper PMC10463567 (Journal of medicinal chemistry, 2023).
Where “and” joins values, the source holds several entries; their conditions need not be identical. Equal entries are not always repeated. Entries after “also recorded” stand apart in the source; their conditions may differ. Structures can show the parent of a compound that is named as a salt.

What was measured:
[1] = test system: ZIKV (FLR strain, Colombia, 2015); assay: Anti-ZIKV; assay type: cell-based, Zika virus; conditions: Vero cells; for % inhibition of ZIKV at 10 μM: ZIKV FLV (FLR) strain, viral titer vs untreated
[2] = test system: Vero cells; assay: Cytotoxicity to Vero cells in the anti-ZIKV screen; assay type: cell-based, monkey; conditions: 10 μM screen; in Table 2 printed in the % inhibition at 10 μM column
In short: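 Cytopathic effect and cell death were scored by microscope, with MTT to quantitate viable cells. Compounds giving CPE-like phenotype or cell death at 10 μM were flagged as cytotoxic.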

[3] = test system: ZIKV RNA; assay: Quantitative RT-PCR of ZIKV RNA copies in supernatant of infected Vero cells; assay type: cell-based, Zika virus
In short: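 Viral RNA was extracted with TRIzol from 50 μL of culture supernatant. One-step TaqMan RT-qPCR used ZIKV-specific primers and probe amplifying envelope gene region 3. ZIKV RNA was expressed as copies/mL, calculated from a standard curve.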

[4] = test system: ZIKV (FLV strain); assay: Time-of-addition; assay type: cell-based, Zika virus; conditions: 1 μM, added together with virus, Vero cells
[5] = test system: Zika virus NS5, NS3 and capsid proteins; assay: Western blot of viral NS5, NS3 and capsid proteins in ZIKV-infected Vero cells; assay type: cell-based; conditions: 48h
[6] = test system: ZIKV; assay: Anti-ZIKV activity in Vero cells with added glutathione; assay type: cell-based, Zika virus; conditions: 1 mM GSH in culture media
In short: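 ZIKV (FLR strain) infected Vero cells were given test compound in culture medium supplemented with 1 mM glutathione, a nucleophilic thiol, to test whether the compound acts by covalent reaction. Anti-ZIKV activity was read in the cell-based antiviral assay.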

**Q.** How did the “% inhibition of ZIKV at 10 μM” value ([1]; 10 μM, 10 µM) turn out when “3-(3-tert-Butylphenyl)-2-[2-(1-naphthyl)ethenyl]-4(3H)-quinazolinone [Compound 19]” was run?
**A.** 68% and 68.4%

**Q.** How did the “% inhibition of ZIKV at 10 μM” value ([1]; 10 μM) turn out when “3-(3-tert-Butylphenyl)-2-[2-(3-methoxyl-2-pyridinyl)ethenyl]-4(3H)-quinazolinone [Compound 11]” was run?
**A.** 0%

**Q.** How did the “% inhibition of ZIKV at 10 μM” value ([1]; 10 μM) turn out when “3-(3-tert-Butylphenyl)-2-[2-(4-trifluoromethyl-3-pyridinyl)ethenyl]-4(3H)-quinazolinone [Compound 3]” was run?
**A.** 90.0%

**Q.** “6-(4-Methylpiperazin-1-yl)-3-(3-tert-butylphenyl)-2-(2,6-dimethoxystyryl)-4(3H)-quinazolinone [Compound 40]” was tested. Which “Cytotoxicity to Vero cells” value [2] did it give?
**A.** Cytotoxic

**Q.** How did the “% inhibition of ZIKV at 10 μM” value ([1]; 10 μM) turn out when “6-(Piperidin-1-yl)-3-(3-tert-butylphenyl)-2-(2,6-dimethoxystyryl)-4(3H)-quinazolinone [Compound 39]” was run?
**A.** 96.8%

**Q.** With `CCN(CC)c1ccc2nc(/C=C/c3cccc(OC)n3)n(-c3cccc(C(C)(C)C)c3)c(=O)c2c1` [Compound 1, 6-Diethylamino-3-(3-tert-butylphenyl)-2-[2-(6-methoxyl-2-pyridinyl)ethenyl]-4(3H)-quinazolinone] as the compound, how does the “fold activity enhancement to inhibit ZIKV replication compared to unsubstituted compound 11” value ([1]; 10 μM) read?
**A.** ≥ 1,000 fold

**Q.** With `CC(C)(C)c1cccc(-n2c(/C=C/c3cccnc3)nc3ccccc3c2=O)c1` [Compound 12, 3-(3-tert-Butylphenyl)-2-[2-(3-pyridinyl)ethenyl]-4(3H)-quinazolinone] as the compound, how does the “% inhibition of ZIKV at 10 μM” value ([1]; 10 μM) read?
**A.** inactive

**Q.** How did the “% inhibition of ZIKV at 10 μM” value ([1]; 10 μM) turn out when `CC(C)(C)c1cccc(-n2c(/C=C/c3ccccc3)nc3ccccc3c2=O)c1` [Compound 15, 3-(3-tert-Butylphenyl)-2-(2-phenylethenyl)-4(3H)-quinazolinone] was run?
**A.** inactive

**Q.** Which “% inhibition of ZIKV at 10 μM” value ([1]; 10 μM) does the source give for `COc1cccc(/C=C/c2nc3ccc(Cl)cc3c(=O)n2-c2cccc(C(C)(C)C)c2)n1` [Compound 20, 6-Chloro-3-(3-tert-butylphenyl)-2-[2-(6-methoxyl-2-pyridinyl)ethenyl]-4(3H)-quinazolinone] here?
**A.** inactive

**Q.** Which “% inhibition of ZIKV at 10 μM” value ([1]; 10 μM) does the source give for `COc1ccc2nc(/C=C/c3cccc(OC)n3)n(-c3cccc(C(C)(C)C)c3)c(=O)c2c1` [Compound 21, 6-Methoxy-3-(3-tert-butylphenyl)-2-[2-(6-methoxyl-2-pyridinyl)ethenyl]-4(3H)-quinazolinone] here?
**A.** inactive

**Q.** With `COc1cccc(/C=C/c2nc3ccc(N4CCCCC4)cc3c(=O)n2-c2cccc(C(C)(C)C)c2)n1` [Compound 22, 6-(Piperidin-1-yl)-3-(3-tert-butylphenyl)-2-[2-(6-methoxyl-2-pyridinyl)ethenyl]-4(3H)-quinazolinone] as the compound, how does the “ZIKV RNA copies in the supernatant” value [3] read?
**A.** dose-dependently reduce

**Q.** `COc1cccc(/C=C/c2nc3ccc(N4CCNCC4)cc3c(=O)n2-c2cccc(C(C)(C)C)c2)n1` [Compound 25, 6-(Piperazin-1-yl)-3-(3-tert-butylphenyl)-2-[2-(6-methoxyl-2-pyridinyl)ethenyl]-4(3H)-quinazolinone hydrochloride] was tested. Which “Cytotoxicity to Vero cells” value [2] did it give?
**A.** significant cytotoxicity; also recorded: Cytotoxic

**Q.** `COc1cccc(/C=C/c2nc3ccc(N4CCN(C)CC4)cc3c(=O)n2-c2cccc(C(C)(C)C)c2)n1` [Compound 26, 6-(4-Methylpiperazin-1-yl)-3-(3-tert-butylphenyl)-2-[2-(6-methoxyl-2-pyridinyl)ethenyl]-4(3H)-quinazolinone] was tested. Which “Cytotoxicity to Vero cells” value [2] did it give?
**A.** Cytotoxic

**Q.** Which “Cytotoxicity to Vero cells” value [2] does the source give for `COc1cccc(/C=C/c2nc3ccc(N4CCOCC4)cc3c(=O)n2-c2cccc(C(C)(C)C)c2)n1` [Compound 27, 6-Morpholino-3-(3-tert-butylphenyl)-2-[2-(6-methoxyl-2-pyridinyl)ethenyl]-4(3H)-quinazolinone] here?
**A.** without cytotoxicity

**Q.** And the “ZIKV RNA copies in the supernatant” value [3]?
**A.** dose-dependently reduce

**Q.** What about the “viral titer reduction, 2h-pretreatment” value [4] of the same compound?
**A.** ≥ 90%

**Q.** And the “fold more potent antiviral activity than compound 22” value ([1]; ZIKV-FLR, EC50 comparison)?
**A.** ~ 4 ×

**Q.** And the “cellular levels of viral NS5, NS3 and capsid proteins” value [5]?
**A.** significantly reduce

**Q.** What about the “anti-ZIKV activity in the presence of GSH” value [6] of the same compound?
**A.** not affected

**Q.** With `COc1cccc(/C=C/c2nc3ccc(N4CCC(N5CCOCC5)CC4)cc3c(=O)n2-c2cccc(C(C)(C)C)c2)n1` [Compound 28, 6-(4-Morpholinopiperidin-1-yl)-3-(3-tert-butylphenyl)-2-[2-(6-methoxyl-2-pyridinyl)ethenyl]-4(3H)-quinazolinone] as the compound, how does the “Cytotoxicity to Vero cells” value [2] read?
**A.** without cytotoxicity

**Q.** `COc1cccc(/C=C/c2nc3ccc(-c4ccncc4)cc3c(=O)n2-c2cccc(C(C)(C)C)c2)n1` [Compound 29, 6-(Pyridin-4-yl)-3-(3-tert-butylphenyl)-2-[2-(6-methoxypyridin-2-yl)vinyl]-4(3H)-quinazolinone dihydrochloride] was tested. Which “% inhibition of ZIKV at 10 μM” value ([1]; 10 μM) did it give?
**A.** inactive

**Q.** For `COc1cccc(-c2ccc3nc(/C=C/c4cccc(OC)n4)n(-c4cccc(C(C)(C)C)c4)c(=O)c3c2)c1` [Compound 30, 6-(3-Methoxyphenyl)-3-(3-tert-butylphenyl)-2-[2-(6-methoxypyridin-2-yl)vinyl]-4(3H)-quinazolinone], which “% inhibition of ZIKV at 10 μM” value ([1]; 10 μM) is on record?
**A.** inactive

**Q.** For `CC(C)(C)c1cccc(-n2c(/C=C/c3ccc(C(F)(F)F)cc3)nc3ccc(N4CCCCC4)cc3c2=O)c1` [Compound 36], which “% inhibition of ZIKV at 10 μM” value ([1]; 10 μM, 10 µM) is on record?
**A.** 90%

**Q.** Which “% inhibition of ZIKV at 10 μM” value ([1]; 10 μM) does the source give for `COc1cccc(CCc2nc3ccc(N4CCCCC4)cc3c(=O)n2-c2cccc(C(C)(C)C)c2)n1` [Compound 53, 6-(Piperidin-1-yl)-3-(3-tert-butylphenyl)-2-[2-(6-methoxypyridin-2-yl)ethyl]-4(3H)-quinazolinone] here?
**A.** inactive

**Q.** Which “% inhibition of ZIKV at 10 μM” value ([1]; 10 μM) does the source give for `COc1cccc(CCc2nc3ccc(N4CCOCC4)cc3c(=O)n2-c2cccc(C(C)(C)C)c2)n1` [Compound 54, 6-Morpholino-3-(3-tert-butylphenyl)-2-[2-(6-methoxypyridin-2-yl)ethyl]-4(3H)-quinazolinone] here?
**A.** inactive
